Screens deposited in PubChem BioAssay by Sanford-Burnham Center for Chemical Genomics.
Compounds with a hit are over-represented: about 2% of the library has one in this group of screens.
DNMT1 inh: DNMT1 (human) enzyme inhibition; 0.83% of 360,000 active; P26358; inhibition (reported as % activation of signal), % at 10 µM; DNMT1 molecular beacon, Hinp1I cleavage, fluorescence; in the data active = inhibition above about 50%
LMPTP block: LMPTP (human) inhibition. recombinant LMPTP-A, OMFP fluorogenic substrate, fluorescence intensity. inhibition, % at 20 µM. 0.22% of 360,000 active. AID 651560;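 active = compounds that cut the enzyme signal by at least half of the control window in the single-dose screen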;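 note: plate controls were DMSO wells with enzyme plus substrate for no effect and substrate without enzyme for full effect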
Target sequence (P24666 whole entry, looked up): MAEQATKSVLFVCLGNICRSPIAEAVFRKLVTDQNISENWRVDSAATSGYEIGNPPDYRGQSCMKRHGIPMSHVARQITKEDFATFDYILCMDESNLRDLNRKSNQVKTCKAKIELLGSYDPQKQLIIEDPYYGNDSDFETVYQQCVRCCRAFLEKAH
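Test system: LMPTP-A, protein tyrosine phosphatase of low molecular weight; Input: 0.625 nM enzyme; Incubation: 50 min dark incubation at room temperature; Signal: endpoint fluorescence intensity from OMFP dephosphorylation; Read-out basis: % inhibition versus control wells.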
STEP inh: blocks human striatal-enriched tyrosine phosphatase; recombinant STEP, OMFP fluorogenic substrate, fluorescence; inhibition, % at 20 µM; 0.25% of 360,000 active;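 active = inhibition at 20 µM, scaled per plate between control wells, above about 37%, limit read from the data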;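 note: 0% = DMSO with enzyme and substrate and 100% = substrate only without enzyme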
Target sequence (P54829 whole entry, looked up): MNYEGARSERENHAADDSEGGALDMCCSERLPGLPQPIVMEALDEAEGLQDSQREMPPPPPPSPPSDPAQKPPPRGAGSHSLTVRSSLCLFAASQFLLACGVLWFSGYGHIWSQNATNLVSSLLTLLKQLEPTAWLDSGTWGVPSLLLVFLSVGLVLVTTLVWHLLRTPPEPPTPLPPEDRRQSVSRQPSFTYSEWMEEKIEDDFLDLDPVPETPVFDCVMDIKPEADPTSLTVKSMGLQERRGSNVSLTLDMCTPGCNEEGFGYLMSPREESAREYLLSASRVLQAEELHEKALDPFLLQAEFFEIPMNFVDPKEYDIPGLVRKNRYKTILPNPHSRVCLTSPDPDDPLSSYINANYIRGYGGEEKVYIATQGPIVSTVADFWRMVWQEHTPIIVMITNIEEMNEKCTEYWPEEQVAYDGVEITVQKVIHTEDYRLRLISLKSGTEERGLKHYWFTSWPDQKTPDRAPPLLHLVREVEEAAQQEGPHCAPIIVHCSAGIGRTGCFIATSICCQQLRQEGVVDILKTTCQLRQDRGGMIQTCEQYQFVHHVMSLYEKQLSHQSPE
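Material: STEP (striatal-enriched tyrosine phosphatase) enzyme, cell-free; Compound dosing: 20 µM single dose in 1% DMSO; Technique: fluorescence read at 480 nm ex / 540 nm em; Times: reaction 20 min, ambient temperature; Medium: 50 mM Bis-Tris pH 6.0 with 2.5 mM DTT and 0.005% Tween 20; Also added: OMFP at 25 µM.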
Rpn11 block: inhibitors of human proteasome Rpn11; human 26S proteasome, Ub4-pepOG fluorescence polarization; 20S core pre-blocked with epoxomicin; inhibition, % at 20 µM; 0.59% of 360,000 active; AID 588493;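 active = inhibition at 20 µM, scaled to each plate's controls, above about 33%, limit read from the data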
Scp1 inh: inhibitors of human Scp-1 phosphatase. Q9GZU7. inhibition, % at 20 µM. 0.88% of 340,000 active. Recombinant Scp1, phosphopeptide, malachite green phosphate absorbance;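 active = inhibition above about 50% at 20 µM, limit read from the data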;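 note: plate controls were DMSO wells with enzyme for no effect and wells lacking enzyme for full effect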
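Assay system: SCP-1 catalytic fragment, aa 76-261 | Buffer or medium: Tris acetate buffer pH 5.5 with MgCl2 and Tween-20 | Compound: One concentration, 20 µM, with 1.0% DMSO | Also added: Phospho 17-mer peptide substrate | Signal: Absorbance at 630 nm | Incubation: 45 min enzyme reaction at room temperature | Measure: % inhibition of SCP-1 phosphate liberation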
Scp1 confirm: Scp-1 (human) inhibition, single-dose confirmed; shares compounds with Scp1 inh; recombinant SCP-1 catalytic domain, phosphate release, malachite green absorbance; inhibition, % at 20 µM; 61% of 2,500 active; AID 540281;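 note: plate controls were DMSO with enzyme for no effect and buffer wells lacking enzyme for full effect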
Scp-1 MG ctr: counter-screen for Scp-1 inhibitors: colorimetric interference; Colorimetric interference counterscreen, malachite green absorbance 630 nm; apparent inhibition (interference), % at 20 µM; 2,500 tested, under 10 active; AID 540313; shares compounds with Scp1 inh;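 note: compounds added after enzyme reaction finished so only phosphate colour detection is probed; plate controls were DMSO wells with completed Scp-1 reaction for no effect and substrate wells lacking enzyme for full effect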
Scp-1 Tm shift: Scp-1 (human) binding by thermal shift. shares compounds with Scp1 inh. Recombinant SCP1, Sypro Orange thermal shift Tm. thermal shift relative to vanadate control, % at 40 µM. 25% of 1,500 active;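 active = substances whose mean melting-temperature shift, as a percentage of the reference inhibitor's shift, reaches about 5.3%, limit read from the data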;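 note: 0% = Tm of DMSO wells and 100% = Tm with sodium orthovanadate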
DNMT1 confirm: DNMT1 inhibition confirmation, single concentration; shares compounds with DNMT1 inh; DNMT1 molecular beacon HinP1I cleavage, fluorescence; inhibition, % at 10 µM; 8% of 2,300 active;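 active = average inhibition of at least 30% in the single-concentration confirmation test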
Beacon interf: beacon fluorescence artifact counter-screen; shares compounds with DNMT1 inh; DNMT1 molecular beacon spectral interference counterscreen, fluorescence 485/520; activation (fluorescence interference), % at 10 µM; 1% of 2,300 active; AID 602387;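 active = activation of at least 30% at 10 µM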;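 note: DNMT1 catalytic domain with a HinP1I cleavage step and a FAM/dabcyl DNA beacon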
An asterisk follows results filed as active.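 Rule for the calls, unless noted: active = inhibition of at least 30% at 20 µM; inactive = the rest.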

How did Cc1ccccc1CSCC(=O)NC(=O)NCc1ccco1 do in these assays?
DNMT1 inh: 76*; LMPTP block: 12; STEP inh: 7; Rpn11 block: -16; Scp1 inh: 56*; Scp1 confirm: 73*; Scp-1 MG ctr: -7; Scp-1 Tm shift: -15; DNMT1 confirm: 0; Beacon interf: 5

How did CC1CCCCC1NC(=O)COC(=O)c1c2c(nc3ccccc13)/C(=C\c1ccco1)CC2 (stereo unspecified) do in these assays?
DNMT1 inh: 85*; LMPTP block: 50*; STEP inh: 24; Rpn11 block: -21; Scp1 inh: 50*; Scp1 confirm: 60*; Scp-1 MG ctr: -8; Scp-1 Tm shift: 9.4*; DNMT1 confirm: 10; Beacon interf: 2

Results for Cc1cccc(NC(=O)CNC(=O)c2cccc(-n3cccc3)c2)c1C ?
DNMT1 inh: 87*; LMPTP block: 17; STEP inh: 9; Rpn11 block: 39; Scp1 inh: 73*; Scp1 confirm: 75*; Scp-1 MG ctr: -7; Scp-1 Tm shift: -3; DNMT1 confirm: 21; Beacon interf: 1

Results for COCCNC(=O)C1(C)CCCN(C(=O)c2ccc(C#N)cc2)C1 (stereo unspecified) ?
DNMT1 inh: 2; LMPTP block: -2; STEP inh: -2; Rpn11 block: -6

What do the screens show for `CC1=NN(c2ccc(Cl)c(C(=O)O)c2)C(=O)C1`?
DNMT1 inh: 68*; LMPTP block: 8; STEP inh: 9; Rpn11 block: 7; Scp1 inh: 75*; Scp1 confirm: 53*; Scp-1 MG ctr: -8; Scp-1 Tm shift: 9.5*; DNMT1 confirm: 8; Beacon interf: 1

What do the screens show for `CCCCCC(O)CCCC(=O)O` (stereo unspecified)?
DNMT1 inh: 1; LMPTP block: 1; STEP inh: -1; Rpn11 block: 3; Scp1 inh: -6

How did C[C@H](O)[C@@H]1CN2CCc3c([nH]c4ccccc34)[C@@H]2C[C@@H]1N(C)C(=O)OCc1ccccc1 do in these assays?
DNMT1 inh: -2; LMPTP block: 1; STEP inh: -8; Rpn11 block: -66

How did O=C(CC1OC(=O)c2ccccc21)NNC(=O)c1ccc(F)cc1 (stereo unspecified) do in these assays?
DNMT1 inh: -2; LMPTP block: -1; STEP inh: -1; Rpn11 block: -1; Scp1 inh: -9; Scp1 confirm: -12; Scp-1 MG ctr: -15

Results for NC(=N\N=Cc1ccco1)/C(N)=N/N=Cc1ccco1 ?
DNMT1 inh: 55*; LMPTP block: 36; STEP inh: 7; Rpn11 block: -8; Scp1 inh: 62*; Scp1 confirm: 39*; Scp-1 MG ctr: -11; Scp-1 Tm shift: 1; DNMT1 confirm: 4; Beacon interf: 4

What do the screens show for `NC(=O)Cc1ccc(C(=O)CSc2nnc(-c3ccncc3)n2C2CC2)s1`?
DNMT1 inh: 78*; LMPTP block: 57*; STEP inh: 0; Rpn11 block: 5; Scp1 inh: 79*; Scp1 confirm: 82*; Scp-1 MG ctr: 5; Scp-1 Tm shift: 7.0*; DNMT1 confirm: 8; Beacon interf: -1

Results for O=C(Nc1ccc(S(=O)(=O)Nc2nccs2)cc1)c1nn(-c2ccc(F)cc2)ccc1=O ?
DNMT1 inh: 59*; LMPTP block: 56*; STEP inh: 7; Rpn11 block: 5; Scp1 inh: 93*; Scp1 confirm: 59*; Scp-1 MG ctr: -22; Scp-1 Tm shift: 4; DNMT1 confirm: 10; Beacon interf: -4

What do the screens show for `CCOC(=O)N1C=CC=C[C@@H]2[C@@H](N3C(=O)c4ccccc4C3=O)C(=O)N21`?
DNMT1 inh: 1; LMPTP block: -1; STEP inh: 0; Rpn11 block: -5; Scp1 inh: -5

How did CCc1ccc(C(C)NC(=O)Cn2cnc3c(=O)n(C)c(=O)n(C)c32)cc1 (stereo unspecified) do in these assays?
DNMT1 inh: -1; LMPTP block: 0; STEP inh: -1; Rpn11 block: -3; Scp1 inh: -2; Scp1 confirm: -1; Scp-1 MG ctr: -2

What do the screens show for `O=[N+]([O-])c1ccc(/C=N/Nc2nc3ccccc3o2)cc1`?
DNMT1 inh: 56*; LMPTP block: 42; STEP inh: 34; Rpn11 block: 8; Scp1 inh: 50*; Scp1 confirm: 56*; Scp-1 MG ctr: -12; Scp-1 Tm shift: 5; DNMT1 confirm: 6; Beacon interf: 0

How did CCCN(C(=O)c1cccc(-n2cccc2)c1)c1c(N)n(Cc2ccccc2)c(=O)[nH]c1=O do in these assays?
DNMT1 inh: 81*; LMPTP block: 15; STEP inh: 4; Rpn11 block: -1; Scp1 inh: 74*; Scp1 confirm: 66*; Scp-1 MG ctr: -9; Scp-1 Tm shift: -17; DNMT1 confirm: 12; Beacon interf: 0

Results for O=C(CN(C(=O)C1CSC(=O)C1)c1cccc(F)c1)NCc1ccc2c(c1)OCO2 (stereo unspecified) ?
DNMT1 inh: -4; LMPTP block: 1; STEP inh: 1; Rpn11 block: 5; Scp1 inh: -1

How did CCS(=O)(=O)c1ccc(C=NNc2nc3ccccc3o2)cc1 do in these assays?
DNMT1 inh: 1; LMPTP block: -2; STEP inh: 0; Rpn11 block: -3; Scp1 inh: -8

How did COc1ccc2c(c1)c(=O)oc1cc(OCC(=O)N3CCc4ccccc4C3)ccc12 do in these assays?
DNMT1 inh: 105*; LMPTP block: 62*; STEP inh: 27; Scp1 inh: 81*; Scp1 confirm: 68*; Scp-1 MG ctr: -19; Scp-1 Tm shift: -6; DNMT1 confirm: 17; Beacon interf: -2

What do the screens show for `N#CC(C#N)=Cc1cccn1-c1ccc(C(=O)O)cc1`?
DNMT1 inh: 101*; LMPTP block: 7; STEP inh: 24; Rpn11 block: -19; Scp1 inh: 70*; Scp1 confirm: 61*; Scp-1 MG ctr: -13; Scp-1 Tm shift: 1; DNMT1 confirm: 21; Beacon interf: -1
